# Measured values: ChEMBL document CHEMBL5303300, “EUbOPEN Chemogenomics Library - Multiplex” (2023)
# Several values for one entry are separate records, joined by “and”; a condition that tells them apart may be missing. Equal values may be shown once.
# System: Fibroblast
# Test: Multiplex assay against human fibroblast
# Assay type: toxicity, cell-based
# Settings: number of replicates 2
# Summary of the method: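 Cells stained live at seeding with Hoechst33342, BioTracker Green Microtubule Cytoskeleton Dye, MitoTracker Red and Annexin V Alexa Fluor 680 were imaged on a CQ1 microscope at 37°C and 5% CO2 after compound addition. Their classification by CellPathfinder machine-learning gating ran from Hoechst high-intensity objects versus normal cells, to healthy, pyknosed or fragmented nuclei among normal cells, to mitotic or apoptotic among pyknosed cells. Tubulin, mitochondrial-mass and membrane-permeability phenotypes are per cents of healthy-nucleus cells.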
# [1] = 12 h, 1 µM, compound concentration 1 uM
# [2] = 12 h, 10 µM, compound concentration 10 uM
# [3] = 24 h, 1 µM, compound concentration 1 uM
# [4] = 24 h, 10 µM, compound concentration 10 uM
# [5] = 48 h, 1 µM, compound concentration 1 uM
# [6] = 48 h, 10 µM, compound concentration 10 uM
compound,measurement,setting,value
CN1CCN(c2ccc(-n3cc(-c4ccncc4OCC4CCNCC4)cn3)cc2)CC1,Population Apoptotic (%),[1],44%
same,Population Fragmented Nuclei (%),[1],13% and 12%
same,Population Healthy Nuclei (%),[1],58% and 71%
same,Population Hoechst High Intensity Objects (%),[1],0%
same,Population Membrane Permeable-Phenotype (%),[1],3% and 8%
same,Population Mitochondria Different-Phenotype (%),[1],2% and 0%
same,Population Mitotic Cells (%),[1],55%
same,Population Normal (%),[1],100%
same,Population Pyknosed Nuclei (%),[1],27% and 16%
same,Population Tubulin-Different-Phenotype (%),[1],15% and 14%
same,Total Cell Count,[1],131 and 173
same,Population Apoptotic (%),[2],38% and 75%
same,Population Fragmented Nuclei (%),[2],13% and 25%
same,Population Healthy Nuclei (%),[2],72% and 63%
same,Population Hoechst High Intensity Objects (%),[2],0%
same,Population Membrane Permeable-Phenotype (%),[2],2% and 4%
same,Population Mitochondria Different-Phenotype (%),[2],1% and 3%
same,Population Mitotic Cells (%),[2],61% and 25%
same,Population Normal (%),[2],100%
same,Population Pyknosed Nuclei (%),[2],14% and 10%
same,Population Tubulin-Different-Phenotype (%),[2],34% and 31%
same,Total Cell Count,[2],179 and 182
same,Population Apoptotic (%),[3],56% and 48%
same,Population Fragmented Nuclei (%),[3],13% and 14%
same,Population Healthy Nuclei (%),[3],58% and 68%
same,Population Hoechst High Intensity Objects (%),[3],0%
same,Population Membrane Permeable-Phenotype (%),[3],7% and 9%
same,Population Mitochondria Different-Phenotype (%),[3],2% and 1%
same,Population Mitotic Cells (%),[3],43% and 51%
same,Population Normal (%),[3],100%
same,Population Pyknosed Nuclei (%),[3],28% and 17%
same,Population Tubulin-Different-Phenotype (%),[3],17% and 13%
same,Total Cell Count,[3],131 and 178
same,Population Apoptotic (%),[4],39% and 47%
same,Population Fragmented Nuclei (%),[4],20% and 26%
same,Population Healthy Nuclei (%),[4],65% and 61%
same,Population Hoechst High Intensity Objects (%),[4],0%
same,Population Membrane Permeable-Phenotype (%),[4],8% and 5%
same,Population Mitochondria Different-Phenotype (%),[4],7% and 13%
same,Population Mitotic Cells (%),[4],60% and 52%
same,Population Normal (%),[4],100%
same,Population Pyknosed Nuclei (%),[4],14% and 11%
same,Population Tubulin-Different-Phenotype (%),[4],52% and 44%
same,Total Cell Count,[4],189 and 192
same,Population Apoptotic (%),[5],75% and 66%
same,Population Fragmented Nuclei (%),[5],21% and 16%
same,Population Healthy Nuclei (%),[5],61% and 72%
same,Population Hoechst High Intensity Objects (%),[5],0%
same,Population Membrane Permeable-Phenotype (%),[5],10% and 4%
same,Population Mitochondria Different-Phenotype (%),[5],1% and 0%
same,Population Mitotic Cells (%),[5],25% and 33%
same,Population Normal (%),[5],100%
same,Population Pyknosed Nuclei (%),[5],16% and 10%
same,Population Tubulin-Different-Phenotype (%),[5],17% and 10%
same,Total Cell Count,[5],142 and 191
same,Population Apoptotic (%),[6],76% and 73%
same,Population Fragmented Nuclei (%),[6],31% and 30%
same,Population Healthy Nuclei (%),[6],54% and 61%
same,Population Hoechst High Intensity Objects (%),[6],0%
same,Population Membrane Permeable-Phenotype (%),[6],2% and 4%
same,Population Mitochondria Different-Phenotype (%),[6],11% and 13%
same,Population Mitotic Cells (%),[6],23% and 26%
same,Population Normal (%),[6],99% and 100%
same,Population Pyknosed Nuclei (%),[6],14% and 7%
same,Population Tubulin-Different-Phenotype (%),[6],59% and 48%
same,Total Cell Count,[6],212 and 189
